Among the data in ChEMBL document CHEMBL5653631, “A Potent and Selective ULK1 Inhibitor Suppresses Autophagy and Sensitizes Cancer Cells to Nutrient Stress” (iScience, 2018) are inhibition and fold change (FC) values, retold here.

Assay [1] has as its target T1, Ephrin type-A receptor 8 (Homo sapiens) (UniProt P29322).
T1 sequence (whole entry): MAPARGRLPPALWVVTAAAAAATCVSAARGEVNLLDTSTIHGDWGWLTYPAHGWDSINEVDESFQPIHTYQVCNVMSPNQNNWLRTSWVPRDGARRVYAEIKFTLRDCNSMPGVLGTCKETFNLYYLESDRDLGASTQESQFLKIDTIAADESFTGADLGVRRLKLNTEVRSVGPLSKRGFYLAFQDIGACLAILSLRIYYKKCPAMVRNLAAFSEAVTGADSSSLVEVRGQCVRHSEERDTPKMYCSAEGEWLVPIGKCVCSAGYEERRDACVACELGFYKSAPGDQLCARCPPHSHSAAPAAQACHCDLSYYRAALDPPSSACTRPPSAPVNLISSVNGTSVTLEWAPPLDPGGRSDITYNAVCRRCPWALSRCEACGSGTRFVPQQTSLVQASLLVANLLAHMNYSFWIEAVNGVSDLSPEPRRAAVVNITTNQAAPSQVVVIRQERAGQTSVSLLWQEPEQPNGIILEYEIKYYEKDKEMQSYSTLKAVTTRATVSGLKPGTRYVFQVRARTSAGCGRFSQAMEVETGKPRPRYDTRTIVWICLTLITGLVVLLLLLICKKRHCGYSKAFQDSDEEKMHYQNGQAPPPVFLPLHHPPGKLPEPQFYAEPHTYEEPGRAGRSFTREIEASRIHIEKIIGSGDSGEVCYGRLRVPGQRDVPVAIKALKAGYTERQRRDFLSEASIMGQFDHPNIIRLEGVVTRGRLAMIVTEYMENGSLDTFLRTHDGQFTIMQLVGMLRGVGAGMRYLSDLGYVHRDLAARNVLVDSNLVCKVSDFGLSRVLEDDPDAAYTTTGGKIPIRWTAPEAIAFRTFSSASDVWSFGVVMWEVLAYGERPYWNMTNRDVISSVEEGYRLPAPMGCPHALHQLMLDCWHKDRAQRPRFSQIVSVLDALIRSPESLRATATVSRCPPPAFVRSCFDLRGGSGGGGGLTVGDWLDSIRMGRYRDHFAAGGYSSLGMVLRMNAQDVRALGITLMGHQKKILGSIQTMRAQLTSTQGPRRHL
The experiment in a line: Inhibition of human recombinant EphA8 at 40 nM in presence of ATP by radiometric assay relative to control.

Assay [2] has as its target MAP/microtubule affinity-regulating kinase 3 (Homo sapiens) (UniProt P27448). The experiment in a line: Inhibition of human recombinant MARK3 at 40 nM related to control ULK1.
Assay [3] has as its target 5'-AMP-activated protein kinase catalytic subunit alpha-2 (Homo sapiens) (UniProt P54646). The experiment in a line: Inhibition of human recombinant AMPKa2 at 500 nM related to control ULK1. In outline:
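Panel of 327 recombinant human kinases, each assayed in vitro by radiometric activity assay in duplicate at a single inhibitor concentration per compound, chosen with reference to its ULK1 inhibition. Activity remaining was expressed as percent of vehicle control, and percent inhibition was calculated as 100 minus percent activity remaining.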

The target in assay [4] is Serine/threonine-protein kinase SIK3 (Homo sapiens) (UniProt Q9Y2K2). As to the kind of experiment: Inhibition of human recombinant QSK at 500 nM related to control ULK1.
Assay [5] addresses Transcription initiation factor TFIID subunit 1-like (Homo sapiens) (UniProt Q8IZX4). The experiment in a line: Inhibition of human recombinant TAF1L at 500 nM related to control ULK1.
Assay [6] deals with Protein-tyrosine kinase 2-beta (Homo sapiens) (UniProt Q14289). The experiment in a line: Inhibition of human recombinant PYK2 at 15 nM in presence of ATP by radiometric assay relative to control.
Assay [7] concerns the target T2, Serine/threonine-protein kinase TAO2 (Homo sapiens) (UniProt Q9UL54).
T2 sequence (whole entry): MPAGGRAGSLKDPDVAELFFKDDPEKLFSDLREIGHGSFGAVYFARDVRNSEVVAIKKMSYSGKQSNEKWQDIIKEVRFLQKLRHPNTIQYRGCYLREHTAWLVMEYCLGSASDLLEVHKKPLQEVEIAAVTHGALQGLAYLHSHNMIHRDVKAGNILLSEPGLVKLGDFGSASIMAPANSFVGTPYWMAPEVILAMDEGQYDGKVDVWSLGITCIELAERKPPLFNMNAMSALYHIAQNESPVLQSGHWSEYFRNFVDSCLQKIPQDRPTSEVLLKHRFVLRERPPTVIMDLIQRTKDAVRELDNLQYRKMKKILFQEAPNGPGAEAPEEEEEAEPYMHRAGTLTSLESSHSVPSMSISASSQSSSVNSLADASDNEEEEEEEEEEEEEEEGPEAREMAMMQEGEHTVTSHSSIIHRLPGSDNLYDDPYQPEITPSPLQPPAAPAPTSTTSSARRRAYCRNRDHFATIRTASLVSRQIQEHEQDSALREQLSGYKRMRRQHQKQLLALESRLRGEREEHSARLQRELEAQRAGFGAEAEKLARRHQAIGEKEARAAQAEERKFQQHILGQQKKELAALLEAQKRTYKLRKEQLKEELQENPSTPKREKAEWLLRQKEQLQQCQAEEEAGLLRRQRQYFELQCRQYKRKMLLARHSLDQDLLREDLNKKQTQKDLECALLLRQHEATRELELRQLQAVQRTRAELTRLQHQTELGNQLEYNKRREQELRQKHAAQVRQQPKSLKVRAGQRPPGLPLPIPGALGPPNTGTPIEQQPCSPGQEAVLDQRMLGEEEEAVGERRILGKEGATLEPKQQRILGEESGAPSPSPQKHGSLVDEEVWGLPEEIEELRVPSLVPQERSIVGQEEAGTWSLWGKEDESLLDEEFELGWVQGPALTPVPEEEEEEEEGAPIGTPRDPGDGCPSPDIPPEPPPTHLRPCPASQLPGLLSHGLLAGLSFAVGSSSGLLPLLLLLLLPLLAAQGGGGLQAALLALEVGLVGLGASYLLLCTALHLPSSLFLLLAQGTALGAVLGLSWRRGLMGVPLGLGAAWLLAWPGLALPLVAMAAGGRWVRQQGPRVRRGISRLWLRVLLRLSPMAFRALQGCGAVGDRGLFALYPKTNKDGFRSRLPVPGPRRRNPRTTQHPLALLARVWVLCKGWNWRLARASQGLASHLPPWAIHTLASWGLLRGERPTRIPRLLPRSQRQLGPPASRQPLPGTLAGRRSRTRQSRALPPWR
As to the kind of experiment: Inhibition of human recombinant TAO2 at 15 nM in presence of ATP by radiometric assay relative to control.

The target of assay [8] is Serine/threonine-protein kinase WNK3 (Homo sapiens) (UniProt Q9BYP7). The experiment in a line: Inhibition of human recombinant Wnk3 at 15 nM in presence of ATP by radiometric assay relative to control.
Sequence of Serine/threonine-protein kinase WNK3 (Homo sapiens) (Q9BYP7 whole entry): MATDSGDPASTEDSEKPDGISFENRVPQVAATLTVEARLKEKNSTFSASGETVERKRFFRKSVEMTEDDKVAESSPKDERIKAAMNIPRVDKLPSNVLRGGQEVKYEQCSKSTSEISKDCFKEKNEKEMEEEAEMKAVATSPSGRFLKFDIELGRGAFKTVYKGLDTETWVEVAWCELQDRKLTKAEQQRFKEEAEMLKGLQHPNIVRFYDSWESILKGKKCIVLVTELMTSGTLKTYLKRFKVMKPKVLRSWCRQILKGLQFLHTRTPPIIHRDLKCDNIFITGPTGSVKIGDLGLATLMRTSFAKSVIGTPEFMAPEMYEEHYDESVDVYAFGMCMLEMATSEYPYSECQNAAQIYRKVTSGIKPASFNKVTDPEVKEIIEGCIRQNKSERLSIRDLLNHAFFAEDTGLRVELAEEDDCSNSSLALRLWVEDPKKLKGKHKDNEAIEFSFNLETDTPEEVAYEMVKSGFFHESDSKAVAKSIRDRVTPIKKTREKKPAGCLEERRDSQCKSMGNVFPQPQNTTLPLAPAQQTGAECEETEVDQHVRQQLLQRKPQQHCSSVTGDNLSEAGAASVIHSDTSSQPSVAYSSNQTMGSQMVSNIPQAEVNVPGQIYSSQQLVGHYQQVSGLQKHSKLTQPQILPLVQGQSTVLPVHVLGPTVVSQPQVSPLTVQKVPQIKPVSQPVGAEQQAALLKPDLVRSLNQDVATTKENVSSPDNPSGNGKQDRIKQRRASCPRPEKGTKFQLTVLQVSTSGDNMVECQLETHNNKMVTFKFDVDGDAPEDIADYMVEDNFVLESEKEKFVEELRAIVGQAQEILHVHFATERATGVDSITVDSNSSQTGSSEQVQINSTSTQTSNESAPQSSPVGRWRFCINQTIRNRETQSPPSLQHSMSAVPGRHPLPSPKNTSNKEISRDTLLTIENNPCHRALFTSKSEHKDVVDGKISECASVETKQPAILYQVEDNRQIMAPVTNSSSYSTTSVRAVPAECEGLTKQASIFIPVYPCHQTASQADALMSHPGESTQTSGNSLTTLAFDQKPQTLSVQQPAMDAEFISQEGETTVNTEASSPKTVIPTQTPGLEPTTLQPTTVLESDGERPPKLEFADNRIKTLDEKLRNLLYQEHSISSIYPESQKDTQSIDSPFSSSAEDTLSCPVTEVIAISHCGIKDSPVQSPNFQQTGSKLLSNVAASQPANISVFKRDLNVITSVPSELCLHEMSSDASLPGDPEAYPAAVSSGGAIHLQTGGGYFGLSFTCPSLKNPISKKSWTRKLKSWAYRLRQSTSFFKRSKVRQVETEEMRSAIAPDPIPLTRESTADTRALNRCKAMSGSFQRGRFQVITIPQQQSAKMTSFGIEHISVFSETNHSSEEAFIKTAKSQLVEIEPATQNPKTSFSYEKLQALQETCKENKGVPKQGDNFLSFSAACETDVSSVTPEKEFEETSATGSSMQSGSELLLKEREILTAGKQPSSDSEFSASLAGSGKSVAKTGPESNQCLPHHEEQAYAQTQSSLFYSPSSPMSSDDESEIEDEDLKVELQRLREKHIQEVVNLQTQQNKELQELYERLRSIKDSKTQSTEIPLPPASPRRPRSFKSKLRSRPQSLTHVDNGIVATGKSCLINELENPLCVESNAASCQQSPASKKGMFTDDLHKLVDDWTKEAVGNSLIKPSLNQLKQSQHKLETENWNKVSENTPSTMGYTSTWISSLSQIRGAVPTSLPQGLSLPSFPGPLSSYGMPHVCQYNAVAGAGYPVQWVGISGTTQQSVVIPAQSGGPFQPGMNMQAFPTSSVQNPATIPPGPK

Sequence of 5'-AMP-activated protein kinase catalytic subunit alpha-2 (Homo sapiens) (P54646 whole entry, looked up): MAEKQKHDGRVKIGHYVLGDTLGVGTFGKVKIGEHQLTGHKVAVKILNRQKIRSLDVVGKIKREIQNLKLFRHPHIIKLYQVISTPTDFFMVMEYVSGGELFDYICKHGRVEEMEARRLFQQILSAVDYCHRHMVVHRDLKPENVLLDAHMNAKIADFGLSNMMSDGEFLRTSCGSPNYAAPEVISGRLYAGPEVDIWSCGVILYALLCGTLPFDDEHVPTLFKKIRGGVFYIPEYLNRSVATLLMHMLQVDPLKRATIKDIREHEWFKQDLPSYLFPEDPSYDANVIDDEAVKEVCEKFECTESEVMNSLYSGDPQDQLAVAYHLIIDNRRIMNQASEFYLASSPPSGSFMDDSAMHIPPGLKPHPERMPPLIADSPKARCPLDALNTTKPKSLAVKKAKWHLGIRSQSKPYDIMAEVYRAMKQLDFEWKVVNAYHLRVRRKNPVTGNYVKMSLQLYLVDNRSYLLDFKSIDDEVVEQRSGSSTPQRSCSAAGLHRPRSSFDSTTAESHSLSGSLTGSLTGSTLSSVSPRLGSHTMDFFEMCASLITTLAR
Sequence of MAP/microtubule affinity-regulating kinase 3 (Homo sapiens) (P27448 whole entry, looked up): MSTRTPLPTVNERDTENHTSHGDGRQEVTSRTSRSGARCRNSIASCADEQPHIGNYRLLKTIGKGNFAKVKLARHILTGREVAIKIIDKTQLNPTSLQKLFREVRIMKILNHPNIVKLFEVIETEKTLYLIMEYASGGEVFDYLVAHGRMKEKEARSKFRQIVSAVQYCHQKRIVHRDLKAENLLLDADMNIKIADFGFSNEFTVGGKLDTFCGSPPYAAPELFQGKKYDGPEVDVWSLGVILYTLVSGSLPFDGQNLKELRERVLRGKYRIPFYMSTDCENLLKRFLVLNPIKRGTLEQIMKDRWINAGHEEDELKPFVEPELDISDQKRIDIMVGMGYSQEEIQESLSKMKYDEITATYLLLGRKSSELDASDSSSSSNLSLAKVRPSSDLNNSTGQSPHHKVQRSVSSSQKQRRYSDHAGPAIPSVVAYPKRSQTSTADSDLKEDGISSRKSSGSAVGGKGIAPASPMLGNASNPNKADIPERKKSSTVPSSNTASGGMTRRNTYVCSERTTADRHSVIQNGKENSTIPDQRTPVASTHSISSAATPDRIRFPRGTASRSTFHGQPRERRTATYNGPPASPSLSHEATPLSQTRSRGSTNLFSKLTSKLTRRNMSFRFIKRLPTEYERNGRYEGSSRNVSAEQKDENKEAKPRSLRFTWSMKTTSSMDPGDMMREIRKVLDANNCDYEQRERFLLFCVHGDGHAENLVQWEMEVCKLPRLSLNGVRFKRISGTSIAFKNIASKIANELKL
Sequence of Transcription initiation factor TFIID subunit 1-like (Homo sapiens) (Q8IZX4 whole entry): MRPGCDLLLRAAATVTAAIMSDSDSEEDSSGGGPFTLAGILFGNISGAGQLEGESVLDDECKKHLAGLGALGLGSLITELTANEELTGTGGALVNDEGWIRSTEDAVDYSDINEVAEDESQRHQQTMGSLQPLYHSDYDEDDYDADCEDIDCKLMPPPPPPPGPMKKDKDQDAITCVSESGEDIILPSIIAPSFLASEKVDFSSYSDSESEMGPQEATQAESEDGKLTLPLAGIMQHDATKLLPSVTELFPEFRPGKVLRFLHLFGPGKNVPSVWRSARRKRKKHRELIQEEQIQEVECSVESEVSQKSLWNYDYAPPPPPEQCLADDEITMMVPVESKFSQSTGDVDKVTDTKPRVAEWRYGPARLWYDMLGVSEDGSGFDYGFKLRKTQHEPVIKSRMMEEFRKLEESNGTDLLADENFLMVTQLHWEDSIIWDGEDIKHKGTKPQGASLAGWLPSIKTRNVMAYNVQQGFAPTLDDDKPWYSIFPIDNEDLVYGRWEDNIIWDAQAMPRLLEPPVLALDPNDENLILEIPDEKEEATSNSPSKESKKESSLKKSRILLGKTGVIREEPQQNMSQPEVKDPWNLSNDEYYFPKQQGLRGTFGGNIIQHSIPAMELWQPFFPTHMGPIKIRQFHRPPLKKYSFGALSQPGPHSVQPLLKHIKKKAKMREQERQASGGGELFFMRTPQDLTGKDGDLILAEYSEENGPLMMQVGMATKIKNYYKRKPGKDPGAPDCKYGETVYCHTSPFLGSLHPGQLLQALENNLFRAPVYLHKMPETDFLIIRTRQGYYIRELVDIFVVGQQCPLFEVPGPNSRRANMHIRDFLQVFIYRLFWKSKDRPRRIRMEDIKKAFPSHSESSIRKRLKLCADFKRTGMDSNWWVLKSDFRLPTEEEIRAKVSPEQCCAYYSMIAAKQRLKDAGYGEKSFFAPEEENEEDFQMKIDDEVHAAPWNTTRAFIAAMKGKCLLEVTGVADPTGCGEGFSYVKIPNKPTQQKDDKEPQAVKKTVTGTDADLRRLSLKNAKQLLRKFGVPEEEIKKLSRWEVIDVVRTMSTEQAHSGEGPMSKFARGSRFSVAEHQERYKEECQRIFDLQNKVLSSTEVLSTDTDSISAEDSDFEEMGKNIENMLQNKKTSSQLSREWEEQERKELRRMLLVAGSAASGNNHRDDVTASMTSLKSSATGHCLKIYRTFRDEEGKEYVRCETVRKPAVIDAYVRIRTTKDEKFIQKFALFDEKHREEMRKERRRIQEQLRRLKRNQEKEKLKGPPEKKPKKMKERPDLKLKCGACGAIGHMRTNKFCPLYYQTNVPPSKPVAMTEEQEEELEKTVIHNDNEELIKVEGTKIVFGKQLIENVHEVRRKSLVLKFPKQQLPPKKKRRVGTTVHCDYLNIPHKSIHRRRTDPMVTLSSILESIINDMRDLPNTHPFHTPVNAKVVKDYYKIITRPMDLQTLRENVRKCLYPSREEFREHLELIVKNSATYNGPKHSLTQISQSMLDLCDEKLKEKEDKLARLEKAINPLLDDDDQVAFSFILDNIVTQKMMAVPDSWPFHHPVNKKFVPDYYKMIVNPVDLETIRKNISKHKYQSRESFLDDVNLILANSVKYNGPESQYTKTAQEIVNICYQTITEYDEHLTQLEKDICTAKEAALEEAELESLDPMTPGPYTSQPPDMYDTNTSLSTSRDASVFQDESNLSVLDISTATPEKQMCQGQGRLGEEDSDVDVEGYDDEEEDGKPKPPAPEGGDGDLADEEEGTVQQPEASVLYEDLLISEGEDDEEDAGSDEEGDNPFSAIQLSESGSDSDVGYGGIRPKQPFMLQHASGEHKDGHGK

As for `O=C(N[C@@H](C1CC1)C(F)(F)F)c1cc(-c2cnn3cc(-c4ccc(F)cc4)cnc23)cs1`, in assay [1], the inhibition (commonly the change of the read-out against control, counted positive when it falls) is 0%. Further, the fold change (FC) in assay [2] is 0.21.
For the compound `CNC(=O)c1ccccc1Oc1nc(Nc2cc(OC)c(OC)c(OC)c2)ncc1Br`, the fold change (FC) in assay [3] is 0.77; in assay [4], 0.11; in assay [5] it was 0.
For `CC(C)[C@H](NC(=O)c1cc(-c2cnn3cc(-c4ccc(OCCN5CCCCC5)cc4)cnc23)cs1)C(F)(F)F`, the inhibition in assay [6], in assay [7] and in assay [8] was 0% throughout.
